Like-named read-outs stand apart in the source and are kept apart here. Blank lines part the entries; values can stand above or below the substance they belong to.
Experiments:
[1] = tested on: N9 TCR / Kd molecule; assay: Inhibition of N9 TCR photoaffinity labeling by competitor peptides and mAbs; assay type: binding, mouse; conditions: competitor peptide at 300-fold molar excess; N9 cells; SDS-PAGE 10%, nonreducing
[2] = tested on: CTL clone N9; assay: 51Cr-release CTL recognition assay, clone N9; assay type: cell-based, mouse
Method in brief: (§1)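 Test peptide derivatives were titrated in threefold dilutions on P815 target cells in a 51Cr-release assay at an E/T ratio of 3:1, run 4 h at 37°C. Specific lysis = 100 × (experimental − spontaneous)/(total − spontaneous). Relative antigenic activity = concentration of the reference photoprobe giving 50% maximal lysis divided by that of the variant.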

[3] = target: Kd molecule; assay: Kd photoaffinity labeling on CTL clones; assay type: binding, mouse; conditions: UV irradiation, Kd immunoprecipitated, SDS-PAGE 10%, reducing
Method in brief: (§2)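 Live CTL clone cells were washed into DMEM with 0.5% FCS and 10 mM Hepes. They were incubated with biotinylated 125I-IASA photoprobe (~2,000 Ci/mmol) plus human β2m, 4-5 h at 37°C in 5% CO2, then UV irradiated at 312 nm for 5 min at 4°C. Cells were lysed in 0.7% NP-40 with leupeptin, PMSF and iodoacetamide. Kd (mAb 20-8-4S) or TCR-α/β (H57-597) was immunoprecipitated and run on 10% reducing SDS-PAGE.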

[4] = target: Kd molecule; conditions: cited from earlier work
[5] = tested on: biotin-YIPSAEK(IASA)I-specific CTL clones; assay: CTL recognition of peptide derivatives, statements over several clones; assay type: cell-based, mouse
Method in brief: as §1

[6] = target: Kd molecule; conditions: compared with isomeric IASA-YIPSAEK(biotin)I or the parent derivative; cited from earlier work
[7] = tested on: TCR of biotin-YIPSAEK(IASA)I-specific CTL clones; assay: TCR photoaffinity labeling on living CTL clones; assay type: binding, mouse; conditions: for TCR photoaffinity labeling: 4-5 h 37 C, UV 312 nm 5 min, TCR immunoprecipitated, SDS-PAGE
Method in brief: as §2

[8] = tested on: TCR of biotin-YIPSAEK(IASA)I-specific CTL clones; conditions: different cell types; cited from earlier work

Substance: YIPSAEKI [PbCS 253-260]
- effect on N9 TCR labeling by biotin-YIPSAEK(125IASA)I [1]: abolished

Substance: biotin-YIPSAEK(BA)I
- recognition by clone N9 compared with the original conjugate ([2]; clone N9, only clone among the eight to recognize this variant): as efficientlyas the original

- Kd photoaffinity labeling ([3]; clone N1): slightly reduced
- Kd photoaffinity labeling ([3]; clone N4): efficient
- Kd photoaffinity labeling ([3]; clone N6): efficient
- Kd photoaffinity labeling ([3]; clone N9): efficient
- Kd photoaffinity labeling ([3]; clone N11): slightly reduced
- Kd photoaffinity labeling ([3]; clone O1): efficient
Substance: lZSlASA-YIPSAEK(biotin)I [125IASA-YIPSAEK(biotin)I]

Substance: biotin-YIPSAEK (4-azido benzoic acid [ABA]I [biotin-YIPSAEK(ABA)I]
- efficiency of recognition relative to the original photoprobe ([2]; clone N9, versus biotin-YIPSAEK(IASA)I): about 50 times

Substance: biotin-YIPSAEK(IASA)I
- Kd photoaffinity labeling [4]: could not
- recognition by clone O8 ([5]; additional clone 08, data not shown): recognized
- binding to Kd molecules [6]: bound equally efficiently

Substance: biotin-YIPSAEK(ASA)I
- improvement of recognition on removal of the iodine from the IASA group ([5]; the other four clones, versus biotin-YIPSAEK(IASA)I): 6-12 fold

Substance: biotin-YIPSAEK(125IASA)I
- TCR photoaffinity labeling ([7]; clone N1): No significant TCR labeling
- TCR photoaffinity labeling ([7]; clone N4): showed TCR photoaffinity labeling
- TCR photoaffinity labeling ([7]; clone N9): showed TCR photoaffinity labeling
- photoaffinity-labeled TCR chain ([7]; clone N9, two-dimensional gel electrophoresis): labeled both chains
- TCR photoaffinity labeling ([7]; clone N11): showed TCR photoaffinity labeling
- TCR photoaffinity labeling ([7]; clone O1): No significant TCR labeling
- TCR photoaffinity labeling ([7]; clone O7): No significant TCR labeling
- TCR photoaffinity labeling ([7]; clone O11): No significant TCR labeling

Substance: IASA-YIPSAEK(biotin)I
- Kd photoaffinity labeling [4]: selectively labeled the Kd molecules
- TCR photoaffinity labeling [8]: failsto label
